Results: ChEMBL document CHEMBL1149745, “An antiplatelet aggregation principle and X-ray structural analysis of cis-khellactone diester from Peucedanum japonicum” (1992)

Columns and labels:
Assay type in all cases: functional, Oryctolagus cuniculus, Platelet
[1] = Antiplatelet aggregation activity in PAF-induced rabbit platelets assessed as aggregation at 100 ug/ml
Summary of the method: (§1)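 Platelets preincubated 3 min at 37° with test agent (100 µg/ml) or 0.5% DMSO as control, then challenged with an inducer: ADP 20 µM, PAF 2 ng/ml, arachidonic acid 100 µM, collagen 10 µg/ml. Percent aggregation reported as means ± S.E.M., n = 3–6, compared against the respective control.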

[2] = Antiplatelet aggregation activity in ADP-induced rabbit platelets assessed as aggregation at 100 ug/ml; summary of the method: as §1
[3] = Antiplatelet aggregation activity in arachidonic acid-induced rabbit platelets assessed as aggregation at 100 ug/ml; summary of the method: as §1
[4] = Antiplatelet aggregation activity in collagen-induced rabbit platelets assessed as aggregation at 100 ug/ml; summary of the method: as §1

Compound	Activity [1]	Activity [2]	Activity [3]	Activity [4]
CC(C)=CC(=O)O[C@H]1c2c(ccc3ccc(=O)oc23)OC(C)(C)[C@H]1OC(=O)CC(C)C (relative stereo)	57.4%	64%	76.3%	75.7%
CC(C)=CC(=O)O[C@H]1c2c(ccc3ccc(=O)oc23)OC(C)(C)[C@H]1OC(=O)C=C(C)C (relative stereo)	73.2%	61.7%	43.6%	72.3%
CC(C)CC(=O)O[C@H]1c2c(ccc3ccc(=O)oc23)OC(C)(C)[C@H]1OC(=O)CC(C)C	0%	8.8%	49.8%	39.3%
